System in one test: not listed separately
The experiment in a line: Anti-prion activity against 22L prion protein in mouse N2a cells by Western blotting analysis. The test is classed as cell-based. (In general: In western blotting, separated proteins are transferred to a membrane and probed.)
The IC50 is the concentration that inhibits the measured activity by half. Higher therefore signals weaker potency in that assay. With `OC1(C#Cc2ccccc2)CCCCC1NCc1ccccc1` (racemic), the IC50 was 8.25 µM.

System in a further test: not listed separately
Nature of the test: Anti-prion activity against Scrapie prion protein in mouse N2a-FK cells after 48 hrs by immunoblotting analysis. It counts as cell-based. A digest of the protocol: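 N2a cells persistently infected with FK-1 prion strain, seeded overnight at 37 °C, then exposed to compound at 1, 5 and 10 µM for 48 h. Lysates digested with 20 μg/mL proteinase K at 37 °C for 30 min, run on 15% SDS-PAGE, and western blotted. PrP^Sc band intensity was plotted against concentration and fitted to a Boltzmann sigmoid for IC50. Mean ± SD from at least three experiments.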
Regarding `O[C@@]1(C#Cc2ccc(F)cc2)CCCC[C@@H]1NCC1CCCCC1` (racemic), inhibition was half-maximal at 5.6 µM (IC50).

`O[C@@]1(C#Cc2ccccc2)CCCC[C@@H]1NCC1CCCCC1` (racemic) yielded an IC50 of 4.7 µM.

System in another test: not listed separately
The experiment in a line: Anti-prion activity against RML prion protein in mouse N2a cells by Western blotting analysis. It counts as cell-based.
In the case of `OC1(C#Cc2ccccc2)CCCCC1NCc1ccccc1` (racemic), half-maximal inhibition (IC50) required 3.21 µM.

In the next test the test system is N2a. Nature of the test: Anti-prion activity against Scrapie prion protein in mouse N2a-FK cells assessed as residual activity at 10 uM after 48 hrs by immunoblotting analysis relative to control. The test is classed as cell-based. A digest of the protocol:
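FK-1-infected N2a cells were seeded overnight at 37 °C, then exposed to 10 µM compound for 48 h. Lysates were treated with 20 μg/mL proteinase K at 37 °C for 30 min, then 15% SDS-PAGE and western blot for PrP^Sc. PrP^Sc ratio is % of solvent-treated control (100%), Tukey-Kramer comparison, mean ± SD.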
`O[C@@]1(C#Cc2ccccc2)CCCC[C@@H]1NCc1ccncc1` (racemic): the Activity turned out to be 102%.

As to `O=C(N[C@H]1CCCC[C@@]1(O)CCc1ccccc1)c1ccccc1` (racemic), the Activity came out at 126%.

As to `O[C@@]1(C#Cc2ccccc2)CCCC[C@@H]1NCc1cccnc1` (racemic), the Activity was found to be 63.4%.

For the molecule `O[C@@]1(C#Cc2ccccc2)CCCC[C@@H]1NCc1ccccc1`, the Activity stood at 100%.

Regarding `COC(=O)c1ccc(C#C[C@]2(O)CCCC[C@@H]2NCc2ccccc2)cc1` (racemic), the Activity amounted to 84.8%.

`O[C@@]1(C#Cc2ccccc2)CCCC[C@@H]1NCc1ccccc1F` (mixture of isomers): the Activity came out at 68.6%.

As for `O[C@@]1(C#Cc2ccccc2)CCCC[C@@H]1NCc1ccco1` (racemic), the Activity was determined as 103%.

As for `OC(C#Cc1ccccc1)CNCc1ccccc1` (centres undefined), the Activity is 120%.

In the case of `O[C@@]1(C#Cc2ccccc2)CCCC[C@@H]1NCc1cccc(F)c1` (racemic), the Activity came out at 61.2%.

Take `O[C@@]1(C#Cc2ccccc2F)CCCC[C@@H]1NCc1ccccc1` (racemic): the Activity worked out at 80.7%.

Take `Cc1ccc(C#C[C@]2(O)CCCC[C@@H]2NCC2CCCCC2)cc1` (racemic): the Activity turned out to be 75.2%.

With `OC1(CN[C@H]2CCCC[C@@]2(O)C#Cc2ccccc2)CCCCC1` (racemic), the Activity came to 77.5%.

Consider `COc1ccc(C#C[C@]2(O)CCCC[C@@H]2NCc2ccccc2)cc1` (racemic), for which the Activity stood at 75.7%.

Consider `OC1(C#Cc2ccccc2)CCCCC1NCc1ccccc1` (racemic), for which the Activity was found to be 85.8%.

Consider `O=C1O[C@@]2(C#Cc3ccccc3)CCCC[C@@H]2N1Cc1ccccc1`, for which the Activity was found to be 68.4%.

Turning to `O=S(=O)(N[C@H]1CCCC[C@@]1(O)CCc1ccccc1)c1ccccc1` (racemic), the Activity was 112%.

As for `O[C@@]1(/C=C/c2ccccc2)CCCC[C@@H]1NCc1ccccc1`, the Activity worked out at 81.6%.

As for `Cc1cccc(C#C[C@]2(O)CCCC[C@@H]2NCc2ccccc2)c1`, the Activity turned out to be 93.7%.

As for `CCOC(=O)CN(Cc1ccccc1)[C@H]1CCCC[C@@]1(O)C#Cc1ccccc1` (racemic), the Activity turned out to be 76.1%.

`O[C@@]1(C#Cc2cccc(F)c2)CCCC[C@@H]1NCc1ccccc1` (racemic): the Activity was 74.5%.

Consider `O[C@@]1(C#Cc2ccccc2)CCCC[C@@H]1NCc1ccccc1Cl` (racemic), for which the Activity turned out to be 96.1%.

`O[C@@]1(C#Cc2ccccc2)CCCC[C@@H]1N1CCc2ccccc2C1` (racemic): the Activity is 86%.

Take `O[C@@]1(C#Cc2ccc(F)cc2)CCCC[C@@H]1NCc1ccccc1` (racemic): the Activity was 95.1%.

With `CC(C)(C)OC(=O)N1CC[C@@](O)(C#Cc2ccccc2)[C@@H](NCc2ccccc2)C1` (racemic), the Activity came to 108%.

On to `Cc1cccc(CN[C@H]2CCCC[C@@]2(O)C#Cc2ccccc2)c1`, for which the Activity amounted to 84.8%.

In the case of `O[C@@]1(C#Cc2ccccc2)CCOC[C@@H]1NCc1ccccc1` (racemic), the Activity came to 85.2%.

With `Cc1ccc(CN[C@H]2CCCC[C@@]2(O)C#Cc2ccccc2)cc1` (racemic), the Activity was determined as 75.5%.

For the molecule `O[C@@]1(C#Cc2ccccc2)CCCCC[C@@H]1NCc1ccccc1` (racemic), the Activity is 75.7%.

`O[C@@]1(C#Cc2ccccc2)CCCC[C@@H]1N1CC[C@@H]2CCCC[C@H]2C1` (racemic): the Activity worked out at 66.7%.

On to `O[C@@]1(C#Cc2ccc(F)cc2)CCCC[C@@H]1NCC1CCCCC1` (racemic), for which the Activity was found to be 35.5%.

Regarding `N[C@H]1CCCC[C@@]1(O)CCc1ccccc1` (racemic), the Activity stood at 88%.

Take `O[C@@]1(C#Cc2ccccc2)CCCC[C@@H]1NCc1ccccn1` (racemic): the Activity turned out to be 116%.

`O[C@@]1(C#Cc2ccccc2)CCCC[C@@H]1NCc1ccc(F)cc1` (racemic): the Activity came out at 58.8%.

In the case of `O[C@@]1(C#Cc2ccccc2)CCCC[C@@H]1NCC1CCCC1` (racemic), the Activity was found to be 54.8%.

With `COC(=O)c1cccc(C#C[C@]2(O)CCCC[C@@H]2NCc2ccccc2)c1` (racemic), the Activity was determined as 83.7%.

`COC(=O)c1ccccc1C#C[C@]1(O)CCCC[C@@H]1NCc1ccccc1` (racemic): the Activity turned out to be 103%.

For `O[C@@]1(C#Cc2ccc(Cl)cc2)CCCC[C@@H]1NCc1ccccc1` (racemic), the Activity was 77.5%.

In the case of `C(#C[C@@]12CCCC[C@@H]1N2Cc1ccccc1)c1ccccc1` (mixture of isomers), the Activity was 96.7%.

Consider `COc1ccc(CN[C@H]2CCCC[C@@]2(O)C#Cc2ccccc2)cc1` (racemic), for which the Activity is 83.3%.

In the case of `O[C@@]1(C#Cc2ccccc2)CCCC[C@@H]1NCC1CCCCC1` (racemic), the Activity is 32.7%.
